Measurements gathered from unrelated publications.

With CCOC(=O)c1nn(-c2cccc(Cl)c2)/c(=N/N=C(\C)c2ccc(NC(=O)c3ccccc3)cc2)s1 the viability was 59.2% (MCF7; cell growth or viability; MTT; 0.156 µM).
With Clc1cccc(/C=N/N=C/c2cccc(Cl)c2)c1 the IC50 was 2350 µM (DPPH scavenging).
The IC50 of CCN(CC)c1ccc(/C=N/c2ccc(F)cc2)c(O)c1 is reported as 30.1 µM (DPPH scavenging).
The viability of CC(=O)c1nn(-c2ccccc2Cl)/c(=N/N=C(\C)c2ccc(NC(=O)c3ccccc3)cc2)s1 is reported as 6.17% (MCF7; cell growth or viability; MTT; 5 µM).
With CC(=NNC(=O)c1ccccc1)c1ccc(Nc2nnc(-c3ccc(Cl)cc3)c3ccccc23)cc1 the viability was 5.18% (MCF7; cell growth or viability; MTT; 5 µM; 24 h).
For COc1cccc(/C=N/N=C/c2cccc(OC)c2)c1, the IC50 was 755 µM (DPPH scavenging).
The viability of CCOC(=O)c1nn(-c2cccc(Cl)c2)/c(=N/N=C(\C)c2ccc(NC(=O)c3ccc(Cl)cc3)cc2)s1 is reported as 3.92% (MCF7; cell growth or viability; MTT; 0.625 µM).
For COc1ccc(COC[C@@](O)(CNCc2ccc(F)cc2)[C@@H]2CC[C@@H](C)C[C@H]2OCc2ccc(OC)cc2)cc1, the inhibition was 101% (MCF7; cell growth or viability; MTT; 30 µM; 72 h).
O=C1O[C@H]([C@@H](O)CO)C(O)=C1O has an IC50 of 12.4 µM (DPPH scavenging; absorbance; 30 min).
With CC(=O)c1nn(-c2ccc(C)cc2)/c(=N/N=C(\C)c2ccc(NC(=O)c3ccccc3)cc2)s1 the viability was 9.14% (MCF7; cell growth or viability; MTT; 0.156 µM).
With O=C(Nc1ccc(Oc2nnc(-c3ccc(Cl)cc3)c3ccccc23)cc1)c1cccc([N+](=O)[O-])c1 the cell death was 92% (MCF7; cell growth or viability; MTT; 10 µM).
With Clc1ccc(/C=N/N=C/c2ccc(Cl)cc2Cl)c(Cl)c1 the IC50 was > 3000 µM (DPPH scavenging).
For CC(=NNC(=O)c1ccccc1O)c1ccc(Nc2nnc(-c3ccc(Cl)cc3)c3ccccc23)cc1, the cell death was 66.2% (MCF7; cell growth or viability; MTT; 5 µM).
For Brc1cccc(/C=N/N=C/c2cccc(Br)c2)c1, the IC50 was 2400 µM (DPPH scavenging).
CC(=NNC(=O)c1ccccc1Br)c1ccc(Nc2nnc(-c3ccc(Cl)cc3)c3ccccc23)cc1 gave a viability of 75.9% (MCF7; cell growth or viability; MTT; 0.625 µM; 24 h).
FC(F)(F)c1ccc(/C=N/N=C/c2ccc(C(F)(F)F)cc2)cc1 has an IC50 of > 3000 µM (DPPH scavenging).
The IC50 of CCN(CC)c1ccc(/C=N/c2ccc(F)c(Cl)c2)c(O)c1 is reported as 47.6 µM (DPPH scavenging).
For Cc1cccc(/C=N/N=C/c2cccc(C)c2)c1, the IC50 was 711 µM (DPPH scavenging).
The viability of O=C(Nc1ccccc1)Nc1ccc(Oc2nnc(-c3ccc(Cl)cc3)c3ccccc23)cc1 is reported as 5.36% (MCF7; cell growth or viability; MTT; 10 µM; 24 h).
